Experimental data published in ChEMBL document CHEMBL1139333, “Search for new pharmacophores for antimalarial activity. Part I: synthesis and antimalarial activity of new 2-methyl-6-ureido-4-quinolinamides” (Bioorg Med Chem, 2009).
Converted amounts (≈) assume the structure as drawn.

Key:
[1] = Selectivity index, ratio of CC50 for african green monkey (Cercopithecus aethiops) Vero cells to IC50 for Plasmodium falciparum 3D7; assay type: functional
Plasmodium falciparum [2] = experiment: Antimalarial activity against chloroquine-sensitive Plasmodium falciparum 3D7 infected erythrocytes after 72 hrs by MSF assay; details: 3D7, 72 h
Plasmodium falciparum [3] = experiment: Antimalarial effect as schizonticidal activity against chloroquine-sensitive Plasmodium falciparum 3D7 after 40 hrs; details: 3D7, 40 h
Plasmodium yoelii [4] = experiment: Antimalarial activity as parasitaemia after 28 days against chloroquine-resistant Plasmodium yoelii N67 infected Swiss mice (Mus musculus) at 50 mg/kg peroral dose over 4 days; assay type: functional; details: route oral
Outline: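 Swiss mice (25 g, either sex, n=5) infected on day 0 with 1 × 10⁶ P. yoelii N67 chloroquine-resistant parasitized cells. Test compounds were given orally as an aqueous suspension at 50 mg/kg from day 0 to 3; vehicle controls were run alongside. Parasitaemia was counted on tail-vein thin smears on days 4, 7, 14, 21 and 28, or until death.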

Plasmodium yoelii [5] = experiment: Antimalarial activity as parasitaemia after 28 days against chloroquine-resistant Plasmodium yoelii N67 infected Swiss mice (Mus musculus) at 50 mg/kg peroral dose over 7 days; assay type: functional; details: route oral

Row | SMILES | IC50 (Plasmodium falciparum [2]) | MIC (Plasmodium falciparum [3]) | also measured
1 | Cc1cc(NC(=O)c2ccccc2Cl)c2cc(NC(=O)Nc3cc(Cl)cc(Cl)c3)ccc2n1 | 0.0217 µg/mL (≈ 0.0434 µM) | – | Selectivity Index [1]: 505
2 | Cc1cc(NC(=O)c2cccc(Cl)c2)c2cc(NC(=O)Nc3ccc(Br)cc3)ccc2n1 | – | 2 µg/mL (≈ 3.92 µM) | –
3 | Cc1cc(NC(=O)c2cccc(Cl)c2)c2cc(NC(=O)Nc3cccc(Cl)c3)ccc2n1 | – | 50 µg/mL (≈ 107 µM) | –
4 | CC(=O)c1cccc(NC(=O)Nc2ccc3nc(C)cc(NC(=O)c4cccc(Cl)c4)c3c2)c1 | – | 10 µg/mL (≈ 21.1 µM) | –
5 | Cc1cc(NC(=O)c2ccco2)c2cc(NC(=O)Nc3cc(Cl)cc(Cl)c3)ccc2n1 | – | 2 µg/mL (≈ 4.39 µM) | –
6 | Cc1cc(NC(=O)c2cccc(Cl)c2)c2cc(NC(=O)Nc3cccc(F)c3)ccc2n1 | – | > 50 µg/mL | –
7 | CC(=O)Nc1cc(C)nc2ccc(NC(=O)Nc3cc(Cl)cc(Cl)c3)cc12 | – | 2 µg/mL (≈ 4.96 µM) | –
8 | Cc1cc(NC(=O)c2ccccc2Cl)c2cc(NC(=O)Nc3ccc(Br)cc3)ccc2n1 | – | 2 µg/mL (≈ 3.92 µM) | Activity (Plasmodium yoelii [4]): 1.9%; Activity (Plasmodium yoelii [5]): 8.8%
9 | CC(=O)Nc1cc(C)nc2ccc(NC(=O)Nc3ccc(C(C)=O)cc3)cc12 | – | 10 µg/mL (≈ 26.6 µM) | –
10 | Cc1cc(NC(=O)c2ccccc2)c2cc(NC(=O)Nc3ccc(Cl)cc3)ccc2n1 | – | > 50 µg/mL | –
11 | CC(=O)c1cccc(NC(=O)Nc2ccc3nc(C)cc(NC(=O)CN4CCN(C)CC4)c3c2)c1 | 0.146 µg/mL (≈ 0.308 µM) | 0.5 µg/mL (≈ 1.05 µM) | Selectivity Index [1]: 524.5
12 | Cc1cc(NC(=O)c2cccc(Cl)c2)c2cc(NC(=O)Nc3ccc(C)c(Cl)c3)ccc2n1 | – | 10 µg/mL (≈ 20.9 µM) | –
13 | CC(=O)c1ccc(NC(=O)Nc2ccc3nc(C)cc(NC(=O)c4ccccc4Cl)c3c2)cc1 | – | 2 µg/mL (≈ 4.23 µM) | Activity (Plasmodium yoelii [4]): 3.03%; Activity (Plasmodium yoelii [5]): 5.98%
14 | Cc1cc(NC(=O)CN2CCN(C)CC2)c2cc(NC(=O)Nc3cccc(Cl)c3C)ccc2n1 | – | > 10 µg/mL | –
15 | Cc1cc(NC(=O)c2ccccc2)c2cc(NC(=O)Nc3ccc(C)c(Cl)c3)ccc2n1 | – | 2 µg/mL (≈ 4.5 µM) | –
16 | CC(=O)c1cccc(NC(=O)Nc2ccc3nc(C)cc(NC(=O)CN4CCCCC4)c3c2)c1 | – | – | Selectivity Index [1]: 214.4
17 | Cc1cc(NC(=O)c2cccc(Cl)c2)c2cc(NC(=O)Nc3cccc(C#N)c3)ccc2n1 | – | 1 µg/mL (≈ 2.19 µM) | –
18 | Cc1cc(NC(=O)c2ccccc2)c2cc(NC(=O)Nc3cccc(Cl)c3)ccc2n1 | – | 50 µg/mL (≈ 116 µM) | –
19 | Cc1cc(NC(=O)c2ccccc2Cl)c2cc(NC(=O)Nc3ccc(Cl)c(Cl)c3)ccc2n1 | 0.194 µg/mL (≈ 0.389 µM) | 1 µg/mL (≈ 2 µM) | Selectivity Index [1]: 16.8
20 | Cc1cc(NC(=O)c2ccccc2Cl)c2cc(NC(=O)Nc3cccc(C(F)(F)F)c3)ccc2n1 | – | 2 µg/mL (≈ 4.01 µM) | –
21 | CC(=O)Nc1cc(C)nc2ccc(NC(=O)Nc3ccc(C)c(Cl)c3)cc12 | – | 50 µg/mL (≈ 131 µM) | –
22 | Cc1cc(NC(=O)c2ccccc2)c2cc(NC(=O)Nc3cccc(Cl)c3C)ccc2n1 | – | 50 µg/mL (≈ 112 µM) | –

Row | SMILES | IC50 (Plasmodium falciparum [2]) | MIC (Plasmodium falciparum [3]) | also measured
23 | CC(=O)c1ccc(NC(=O)Nc2ccc3nc(C)cc(NC(=O)c4ccccc4)c3c2)cc1 | – | 50 µg/mL (≈ 114 µM) | –
24 | CC(=O)c1cccc(NC(=O)Nc2ccc3nc(C)cc(NC(=O)c4ccccc4)c3c2)c1 | – | 10 µg/mL (≈ 22.8 µM) | –
25 | CCN1CCN(CC(=O)Nc2cc(C)nc3ccc(NC(=O)Nc4cccc(C(F)(F)F)c4)cc23)CC1 | 0.028 µg/mL (≈ 0.0544 µM) | 0.5 µg/mL (≈ 0.972 µM) | –
26 | Cc1cc(NC(=O)c2ccccc2Cl)c2cc(NC(=O)Nc3ccc(Cl)cc3)ccc2n1 | – | 2 µg/mL (≈ 4.3 µM) | –
27 | Cc1cc(NC(=O)c2cccc(Cl)c2)c2cc(NC(=O)Nc3ccc(Cl)c(Cl)c3)ccc2n1 | – | 10 µg/mL (≈ 20 µM) | –
28 | Cc1cc(NC(=O)c2ccccc2Cl)c2cc(NC(=O)Nc3ccc(C)c(Cl)c3)ccc2n1 | 0.0445 µg/mL (≈ 0.0928 µM) | 1 µg/mL (≈ 2.09 µM) | Selectivity Index [1]: 205.1; Activity (Plasmodium yoelii [4]): 2.15%; Activity (Plasmodium yoelii [5]): 5.08%
29 | Cc1cc(NC(=O)c2ccccc2Cl)c2cc(NC(=O)Nc3ccc(Cl)c(C(F)(F)F)c3)ccc2n1 | 0.0356 µg/mL (≈ 0.0667 µM) | – | Selectivity Index [1]: 270.9
30 | Cc1cc(NC(=O)CN2CCN(C)CC2)c2cc(NC(=O)Nc3cccc(F)c3)ccc2n1 | – | 10 µg/mL (≈ 22.2 µM) | –
31 | Cc1cc(NC(=O)c2ccccc2Cl)c2cc(NC(=O)Nc3cccc(Cl)c3)ccc2n1 | 0.22 µg/mL (≈ 0.472 µM) | 0.5 µg/mL (≈ 1.07 µM) | Selectivity Index [1]: 32.1; Activity (Plasmodium yoelii [4]): 4.23%; Activity (Plasmodium yoelii [5]): 9.77%
32 | Cc1cc(NC(=O)c2ccccc2Cl)c2cc(NC(=O)Nc3cccc(F)c3)ccc2n1 | – | 2 µg/mL (≈ 4.46 µM) | –
33 | Cc1cc(NC(=O)c2ccccc2Cl)c2cc(NC(=O)Nc3ccc(F)cc3)ccc2n1 | – | 50 µg/mL (≈ 111 µM) | –
34 | Cc1cc(NC(=O)c2ccccc2)c2cc(NC(=O)Nc3cccc(C(F)(F)F)c3)ccc2n1 | – | 10 µg/mL (≈ 21.5 µM) | –
35 | Cc1cc(NC(=O)c2ccco2)c2cc(NC(=O)Nc3ccc(Cl)c(C(F)(F)F)c3)ccc2n1 | 0.0099 µg/mL (≈ 0.0203 µM) | – | Selectivity Index [1]: 713.3
36 | Cc1cc(NC(=O)CN2CCN(C)CC2)c2cc(NC(=O)Nc3ccc(F)cc3)ccc2n1 | – | 2 µg/mL (≈ 4.44 µM) | –
37 | Cc1cc(NC(=O)CN2CCN(C)CC2)c2cc(NC(=O)Nc3cccc(C#N)c3)ccc2n1 | – | 2 µg/mL (≈ 4.37 µM) | –
38 | Cc1cc(NC(=O)c2ccccc2)c2cc(NC(=O)Nc3ccc(F)c(Cl)c3)ccc2n1 | – | 10 µg/mL (≈ 22.3 µM) | –
39 | CC(=O)Nc1cc(C)nc2ccc(NC(=O)Nc3ccc(Cl)cc3)cc12 | – | 10 µg/mL (≈ 27.1 µM) | –
40 | Cc1cc(NC(=O)c2ccccc2)c2cc(NC(=O)Nc3ccc(F)cc3)ccc2n1 | – | 10 µg/mL (≈ 24.1 µM) | –
41 | Cc1cc(NC(=O)c2cccc(Cl)c2)c2cc(NC(=O)Nc3cc(Cl)cc(Cl)c3)ccc2n1 | 0.218 µg/mL (≈ 0.436 µM) | 2 µg/mL (≈ 4 µM) | Selectivity Index [1]: 187.7
42 | CC(=O)c1cccc(NC(=O)Nc2ccc3nc(C)cc(NC(=O)c4ccccc4Cl)c3c2)c1 | – | 2 µg/mL (≈ 4.23 µM) | –
43 | Cc1cc(NC(=O)c2cccc(Cl)c2)c2cc(NC(=O)Nc3ccc(F)c(Cl)c3)ccc2n1 | 0.0682 µg/mL (≈ 0.141 µM) | – | Selectivity Index [1]: 125.6; Activity (Plasmodium yoelii [4]): 3.76%; Activity (Plasmodium yoelii [5]): 15.5%
44 | Cc1cc(NC(=O)c2cccc(Cl)c2)c2cc(NC(=O)Nc3ccc(F)cc3)ccc2n1 | – | 10 µg/mL (≈ 22.3 µM) | –

Row | SMILES | IC50 (Plasmodium falciparum [2]) | MIC (Plasmodium falciparum [3]) | also measured
45 | Cc1cc(NC(=O)CN2CCCCC2)c2cc(NC(=O)Nc3cc(Cl)cc(Cl)c3)ccc2n1 | 0.0288 µg/mL (≈ 0.0592 µM) | 0.5 µg/mL (≈ 1.03 µM) | Selectivity Index [1]: 396.9
46 | Cc1cc(NC(=O)c2cccc(Cl)c2)c2cc(NC(=O)Nc3ccc(Cl)c(C(F)(F)F)c3)ccc2n1 | – | > 10 µg/mL | –
47 | Cc1cc(NC(=O)c2ccco2)c2cc(NC(=O)Nc3ccc(Br)cc3)ccc2n1 | 0.0571 µg/mL (≈ 0.123 µM) | 1 µg/mL (≈ 2.15 µM) | Selectivity Index [1]: 1547
48 | Cc1cc(NC(=O)c2ccccc2Cl)c2cc(NC(=O)Nc3cccc(Cl)c3C)ccc2n1 | – | 10 µg/mL (≈ 20.9 µM) | –
49 | Cc1cc(NC(=O)CN2CCCCC2)c2cc(NC(=O)Nc3ccc(Cl)c(Cl)c3)ccc2n1 | 0.0758 µg/mL (≈ 0.156 µM) | 0.25 µg/mL (≈ 0.514 µM) | Selectivity Index [1]: 524.2
50 | Cc1cc(NC(=O)CN2CCN(C)CC2)c2cc(NC(=O)Nc3ccc(Cl)cc3)ccc2n1 | 0.005 µg/mL (≈ 0.0107 µM) | 0.5 µg/mL (≈ 1.07 µM) | –
51 | CC(=O)c1ccc(NC(=O)Nc2ccc3nc(C)cc(NC(=O)CN4CCN(C)CC4)c3c2)cc1 | 0.014 µg/mL (≈ 0.0295 µM) | 1 µg/mL (≈ 2.11 µM) | –
52 | Cc1cc(NC(=O)c2ccccc2)c2cc(NC(=O)Nc3cccc(C#N)c3)ccc2n1 | – | 10 µg/mL (≈ 23.7 µM) | –
53 | CCN1CCN(CC(=O)Nc2cc(C)nc3ccc(NC(=O)Nc4ccc(C)c(Cl)c4)cc23)CC1 | 0.0035 µg/mL (≈ 0.00707 µM) | 0.5 µg/mL (≈ 1.01 µM) | –
54 | Cc1cc(NC(=O)c2ccccc2)c2cc(NC(=O)Nc3cccc(F)c3)ccc2n1 | – | 10 µg/mL (≈ 24.1 µM) | –
55 | Cc1cc(NC(=O)CN2CCCCC2)c2cc(NC(=O)Nc3cccc(C(F)(F)F)c3)ccc2n1 | 0.0335 µg/mL (≈ 0.069 µM) | 0.25 µg/mL (≈ 0.515 µM) | Selectivity Index [1]: 214.3
56 | CC(=O)c1ccc(NC(=O)Nc2ccc3nc(C)cc(NC(=O)c4ccco4)c3c2)cc1 | – | 10 µg/mL (≈ 23.3 µM) | –
57 | Cc1cc(NC(=O)c2ccccc2)c2cc(NC(=O)Nc3ccc(Cl)c(C(F)(F)F)c3)ccc2n1 | 0.0194 µg/mL (≈ 0.0389 µM) | 1 µg/mL (≈ 2 µM) | –
58 | Cc1cc(NC(=O)c2ccccc2)c2cc(NC(=O)Nc3ccc(Br)cc3)ccc2n1 | – | 10 µg/mL (≈ 21 µM) | –
59 | Cc1cc(NC(=O)c2cccc(Cl)c2)c2cc(NC(=O)Nc3cccc(Cl)c3C)ccc2n1 | 0.034 µg/mL (≈ 0.0709 µM) | 1 µg/mL (≈ 2.09 µM) | Selectivity Index [1]: 184.5
60 | Cc1cc(NC(=O)CN2CCCCC2)c2cc(NC(=O)Nc3ccc(Cl)cc3)ccc2n1 | 0.023 µg/mL (≈ 0.0509 µM) | 0.5 µg/mL (≈ 1.11 µM) | Selectivity Index [1]: 64.9
61 | CCN(CC)CCCC(C)Nc1ccnc2cc(Cl)ccc12 (configuration not stated) [CHLOROQUINE] | – | 0.015 µg/mL (≈ 0.0469 µM) | –
62 | Cc1cc(NC(=O)c2ccccc2)c2cc(NC(=O)Nc3ccc(Cl)c(Cl)c3)ccc2n1 | 0.0109 µg/mL (≈ 0.0234 µM) | 1 µg/mL (≈ 2.15 µM) | –
63 | Cc1cc(NC(=O)c2cccc(Cl)c2)c2cc(NC(=O)Nc3cccc(C(F)(F)F)c3)ccc2n1 | 0.0099 µg/mL (≈ 0.0198 µM) | – | Selectivity Index [1]: 6014.2
64 | Cc1cc(NC(=O)c2ccccc2Cl)c2cc(NC(=O)Nc3ccc(F)c(Cl)c3)ccc2n1 | – | 10 µg/mL (≈ 20.7 µM) | –
